Rows were chosen to be rich in hits. Some 2.4% of all compounds tested hit in one or more screens of this group.
SR-BI HDL uptake = inhibitors of SR-BI mediated HDL lipid uptake, primary screen, ldlA[mSR-BI] cells, fluorescence, single point; hit rate 0.96% among 320,000; Scavenger receptor class B member 1 (Mus musculus), Q61009; inhibition, % at 12.5 µM; ldlA[mSR-BI] CHO cells, DiI-HDL uptake fluorescence, 3 h;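 active means mean replicate inhibition of at least 70% and a set share of replicates each scoring 70 or more; inconclusive means meets just one of the two criteria; inactive means fails both criteria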
Target sequence (Q61009 whole entry, looked up): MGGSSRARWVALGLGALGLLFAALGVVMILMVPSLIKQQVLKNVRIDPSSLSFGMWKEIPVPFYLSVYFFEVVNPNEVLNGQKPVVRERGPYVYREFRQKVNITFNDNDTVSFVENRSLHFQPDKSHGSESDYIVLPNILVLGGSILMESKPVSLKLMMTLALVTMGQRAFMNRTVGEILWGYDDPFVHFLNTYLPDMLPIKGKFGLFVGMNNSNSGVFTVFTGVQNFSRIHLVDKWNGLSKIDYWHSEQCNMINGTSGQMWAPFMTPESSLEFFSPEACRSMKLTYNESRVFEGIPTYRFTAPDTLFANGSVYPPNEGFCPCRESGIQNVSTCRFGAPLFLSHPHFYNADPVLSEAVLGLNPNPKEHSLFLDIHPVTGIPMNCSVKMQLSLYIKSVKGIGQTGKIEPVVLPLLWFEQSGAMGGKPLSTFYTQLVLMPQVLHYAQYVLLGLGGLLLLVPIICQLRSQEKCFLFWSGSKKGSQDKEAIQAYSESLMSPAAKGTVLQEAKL
beta cell repl = inducers of MIN6 beta-cell proliferation, primary screen, ATP luminescence, uHTS | MIN6 cells proliferation, ATPlite luminescence, 48 h; cells starved in 0.2% serum; 100% = growth in 10% serum | proliferation, % at 10 µM | hit rate 0.29% among 330,000;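 active means compounds whose signal lies at least 3.5 SD above the mean of all wells on their plate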
SR-BI uptake up = activators of SR-BI mediated DiI-HDL uptake, primary screen, ldlA[mSR-BI] CHO cells, DiI fluorescence; 3 h; 100 = double the neutral-control signal; activation, % at 12.5 µM; hit rate 0.096% among 320,000; AID 504775, 2011;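 active means mean replicate activation of at least 60% and every replicate at or above 60%; inconclusive means mean or all-replicate condition met, but not both; inactive means mean below 60% and not all replicates reaching 60%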
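system = CHO ldlA[mSR-BI] cells, LDL receptor-null, SR-BI overexpressing | medium = Ham's F12 with 0.5% BSA, HEPES 25 mM, pH 7.4 | probe or stimulus = DiI-HDL 10 µg/mL | compound dosing = single-point compound dose | incubation = compound exposure 3 h, 37 °C | technique = DiI fluorescence, bottom read | read-out = cell-associated DiI fluorescence as measure of HDL uptake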
Ins promoter up = insulin promoter activators in MIN6 cells, imaging, high-content screening, mouse beta cells | MIN6 insulin promoter-GFP reporter; hits give high values | z-score at 5 µM | hit rate 0.3% among 190,000 | AID 1625, 2009;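 active means z-score above 3 at 5 µM with at least 500 cells counted in the well; inconclusive means wells under 500 cells, flagged as cytotoxic or low count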
Calb FLC = C. albicans growth inhibition with fluconazole, primary screen, CaCi-2 strain, Alamar Blue fluorescence; C. albicans CaCi-2 + fluconazole, 48 h; growth inhibition, % (concentration not given with the values); hit rate 0.57% among 300,000;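 active means growth inhibition above about 58% in most replicates, limit read from the data, passing the limit was not always enough; inconclusive means exactly half the replicates above a set limit; inactive means most replicates below a set limit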;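 further: all wells also contain fluconazole at 8 µg/ml as a sub-toxic cotreatment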
m5-HT2A agonist = mouse Htr2a agonists via beta-arrestin recruitment, primary screen, cell-based, luminescence; 5-hydroxytryptamine receptor 2A (Mus musculus), P35363; CHO-K1 mHTR2A beta-arrestin complementation; percent of 30 µM serotonin response; activation, % at 7.6 µM; hit rate 0.66% among 360,000;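 active means activation above a run cutoff, the mean activation of all tested compounds plus 3 SD, cut at about 14% in these data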
Numbers stand for hits; 0 = inactive; ? = inconclusive; - = no result shown.

SMILES | SR-BI HDL uptake | beta cell repl | SR-BI uptake up | Ins promoter up | Calb FLC | m5-HT2A agonist
CC(C)[C@@]1(c2ccc(Cl)cc2)ON(c2ccccc2C(F)(F)F)C1=O | - | 0 | - | - | - | -
C#CCNC(=O)C[C@@H]1C[C@@]2(C(=O)OC)CC(C)(C)CC=C2N(CCCCCCCC)C1=O | - | - | - | - | - | 0
COc1ccc(-c2cc(C(F)F)n3ncc(C(=O)N4CCc5ccccc54)c3n2)cc1 | 0 | 0 | 0 | 0 | 0 | 0
O=C(COc1ccc(S(=O)(=O)N2CCOCC2)cc1)NCC1CCCO1 (configuration not stated) | 0 | 0 | 0 | - | 0 | 0
Cc1csc(NC(=O)CN(C)S(=O)(=O)c2cccc3cccnc23)n1 | 0 | 0 | 0 | 3 | 0 | 0
C=CCN1C(=O)/C(=C2/Sc3ccc(OC)cc3N2C)SC1=Nc1cccc(O)c1 | 102 | 0 | 0 | 0 | 0 | 0
CCN(CC)CC(=O)Nc1ccc(-c2ccc(NC(=O)CN(CC)CC)c(OC)c2)cc1OC | 0 | 0 | 0 | 0 | 0 | 0
O=C(Cc1ccc(NC(=O)C2CCCN(C(=O)CCc3ccccc3)C2)cc1)Nc1cccc(C(=O)N2CCCC2)c1 (configuration not stated) | 0 | - | 0 | - | - | 0
CC1CCN(S(=O)(=O)c2ccc3c(c2)c(=O)c(C(=O)N2CCCCC2)cn3C)CC1 | 0 | 0 | 0 | 4.9 | ? | 0
C[C@@H]1CN([C@@H](C)CO)C(=O)CCCn2nncc2CO[C@H]1CN(C)C(=O)C1CC1 | - | - | - | - | - | 0
C=CCNC(=S)Nc1sc2c(c1C(=O)OCC)CC(C)(CC)OC2 (configuration not stated) | 0 | 0 | 0 | 0 | 97.9 | 0
CCCC[n+]1c2ccccc2cc2ccccc21 | 0 | 0 | 0 | - | 93 | 0
CCCC(OC(=O)CN1C(=O)COc2ccccc21)C(=O)NC1CCCC1 (configuration not stated) | 0 | 0 | 0 | 0 | 0 | 0
C[C@H](CO)N1C[C@H](C)[C@H](CN(C)S(=O)(=O)c2cn(C)cn2)Oc2ccc(NC(=O)Nc3ccc(C(F)(F)F)cc3)cc2CC1=O | 0 | 0 | 0 | - | - | 0
Cc1ccc(S(=O)(=O)N2CCN(C(=O)COC(=O)/C=C/c3ccc(OC(F)F)cc3)CC2)cc1 | 0 | - | 0 | - | - | 0
Cc1cc(NC(=O)CSc2nnnn2-c2ccccc2C)no1 | 0 | 0 | 0 | - | 0 | 0
Cc1cccc(NC(=O)NC2CCCCCCC2)c1 | 0 | 0 | 0 | - | 124 | 0
Cc1nc(N2CCCCC2)sc1C(=O)c1cccc([N+](=O)[O-])c1 | 0 | 0 | 0 | 0 | 0 | 0
CCOC(=O)CN1C(=O)C(Sc2n[nH]c(-c3ccccc3)n2)CCc2ccccc21 (configuration not stated) | 0 | 0 | 0 | 0 | 0 | 0
Cc1c(CC(=O)N2CCC(O)CC2)c(=O)oc2cc3c(cc12)CCC1(CCCCC1)O3 | - | - | - | - | - | 0
O=C(NC(c1ccccc1)c1cc(Cl)c2cccnc2c1O)c1cccnc1 (configuration not stated) | - | 0 | - | 0 | 92 | -
Nc1ccc(C(=O)Nc2ccc(OC(F)(F)C(F)F)c(NC(=O)c3ccc(N)cc3)c2)cc1 | 77 | 0 | 0 | 0 | 0 | 0
CCn1cc(C(=O)OCC(=O)OC2CC(C)CCC2C(C)C)c(=O)c2ccc(C)nc21 (configuration not stated) | 81.5 | 0 | 0 | 0 | 0 | 0
COc1ccc(CCn2ccc(O)c(Cc3ccc(Cl)cc3)c2=O)cc1OC | 0 | 0 | 0 | 0 | 0 | 0
Cc1ccc(Cn2c(SCC(=O)NCC3CCCO3)nc3ccsc3c2=O)cc1 (configuration not stated) | 0 | 0 | 60 | 0 | 0 | 0
SMILES | SR-BI HDL uptake | beta cell repl | SR-BI uptake up | Ins promoter up | Calb FLC | m5-HT2A agonist
S=C(NCCSCc1c(Cl)cccc1Cl)Nc1ccccc1 | 0 | 0 | 0 | 0 | 95.1 | 0
COc1ccccc1NCc1cc(=O)oc2c(C)c(O)ccc12 | 73 | 0 | 0 | - | 0 | 0
CCC1=NN(C(=O)c2cccc([N+](=O)[O-])c2)C(O)(c2ccc(C)cc2)C1 (configuration not stated) | 76.0 | 0 | 0 | - | 0 | 0
COc1ccc(C)cc1NCc1cc(=O)oc2cc(-c3ccccc3)c(O)cc12 | 0 | 0 | 0 | 0 | 0 | 0
Cc1ccc(NC(=O)COc2cccc(Oc3ccccc3)c2)cc1S(=O)(=O)N1CCOCC1 | 0 | 0 | 0 | - | - | 0
O=C(N/N=C/c1ccc(-c2cccc([N+](=O)[O-])c2)o1)c1ccc([N+](=O)[O-])cc1 | 81.7 | 0 | 0 | 0 | 0 | 0
Cc1ccc(NS(=O)(=O)c2ccc3c(c2)n(C)c(=O)n3C)cc1 | 0 | 0 | 135 | - | 0 | 0
N/C(Cc1ccc(Cl)cc1Cl)=N\OC(=O)c1ccccc1 | 0 | 0 | 0 | 0 | 117.8 | 0
CC(=O)Nc1ccc(NC(=O)COC(=O)[C@@H]2CCCN2C(=O)c2cccs2)cc1 | 0 | 0 | 0 | - | - | 0
Cc1cccc(C(=O)O/N=C/c2c(N3CCOCC3)n(C)c3ccccc23)c1 | - | 0 | - | 0 | 83 | -
Cc1cc(C)n(-c2nc3ccccc3c(=O)n2OCC#N)n1 | 0 | 0 | 0 | - | 81 | 0
